MEP2-GFP yeast: modulators of TOR pathway MEP2-GFP in S. cerevisiae; S. cerevisiae MEP2-GFP strain, flow cytometry GFP, 3 h; 100% = DMSO control level; GFP response vs DMSO, % at 10 µM; hit rate 0.51% among 330,000;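 active = GFP response versus DMSO above a set limit, roughly screen mean plus 3 SD, cut at about 180% in these data; inconclusive = fewer than 70 cells counted for a yeast strain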;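 also: median GFP fluorescence of the barcode-gated MEP2-GFP cells per well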
RPL19A TOR yeast: yeast TOR pathway RPL19A-GFP modulation; S. cerevisiae RPL19A-GFP strain, flow cytometry, 3 h; hits give low values; hit rate 0.3% among 330,000; percent response vs DMSO, % at 10 µM;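 active = percent response vs DMSO below 50%; inconclusive = fewer than 70 events counted for the yeast strain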;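 also: median channel GFP fluorescence of the barcoded RPL19A-GFP strain; lower means less RPL19A-GFP as with rapamycin TOR inhibition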
CIT2-GFP yeast: modulators of TOR pathway CIT2-GFP in S. cerevisiae; GFP response vs DMSO, % at 10 µM; AID 2029; hit rate 0.065% among 320,000; S. cerevisiae CIT2-GFP strain, flow cytometry, 3 h; 100 means same as DMSO wells;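 active = GFP response relative to DMSO above a set limit, near the screen mean plus 3 SD, cut at about 150% in these data; inconclusive = Fewer than 70 cells measured for a yeast strain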;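 also: ratio of well median GFP fluorescence to mean of DMSO wells on the plate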
AGP1-GFP MLPCN: yeast TOR pathway AGP1-GFP modulation; S. cerevisiae AGP1-GFP multiplex flow cytometry, 3 h; GFP as percent of DMSO wells; GFP response vs DMSO, % at 10 µM; hit rate 0.02% among 320,000; AID 2066;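 active = GFP response relative to DMSO above a set limit, near screen average plus 3 SD, cut at about 150% in these data; inconclusive = fewer than 70 cells counted for the yeast strain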;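 also: median GFP channel fluorescence of the gated AGP1 strain per well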
T cell HTS: T cell immune modulators affecting CD8 T cell-vesicle binding; 2C CD8+ T cell-vesicle binding, flow cytometry; hits give low values; response (vesicle binding), % at 7 µM; hit rate 0.068% among 330,000;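 active = response, share of CD8 T cells binding vesicles, and their 90th percentile fluorescence all below set limits, cut at about 80% in these data, passing the limit was not always enough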;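 also: values below 100% mean blocked vesicle binding to the CD8+ T cells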
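Read-out – percent CD8+ FL2 mean versus row control · System – murine 2C transgenic CD8+ T lymphocytes · Times – 1.5 h cell–vesicle binding at 37 °C, then 20 min icy labelling · Control set – naked vesicles low, QL9 vesicles with vehicle high · Detection – cytometric PE anti-B7-1 and Alexa647 anti-CD8 signals after 1% paraformaldehyde fixation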
LAP4 TOR yeast: modulators of TOR pathway LAP4-GFP in S. cerevisiae; S. cerevisiae LAP4-GFP multiplex, flow cytometry GFP, 3 h; median GFP as percent of DMSO wells; GFP response vs DMSO, % at 10 µM; hit rate 0.34% among 320,000;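 active = GFP response vs DMSO above a set limit, about the screen mean plus 3 SD, cut at about 150% in these data; inconclusive = under 70 cell events counted for the yeast strain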
Of the large screens only hits and unclear results are named; the others gave an inactive call; [ ] = another dose, or the depositor's remark. The list is not random: actives were taken first. Their share in the collection is about 0.96%.

COc1ccc(OCc2nnc(SCC(=O)Nc3ccccc3C#N)o2)cc1	none
CC(=O)c1cccc(NC(=O)c2ccc3c(c2)CCCC3)c1	none
COc1cccc2cc(C(=O)N3CCN(C/C=C/c4ccccc4)CC3)c(=O)oc12	MEP2-GFP yeast 219.4
Cc1ccc(NS(=O)(=O)c2ccc(-n3cccn3)cc2)cc1F	RPL19A TOR yeast 14[may fluoresce violet], CIT2-GFP yeast inconclusive, AGP1-GFP MLPCN inconclusive
Clc1ccc(Oc2ncnc3oc(-c4ccccc4)cc23)cc1	none
Cc1ccc(S(=O)(=O)CCC(=O)c2ccc(F)cc2)cc1	CIT2-GFP yeast 164
O=C(O)CSCC(=O)N1N=C2/C(=C/c3ccccc3)CCCC2C1c1ccccc1 (configuration not stated)	MEP2-GFP yeast 263.0[may fluoresce violet], RPL19A TOR yeast 35.8[may fluoresce violet], CIT2-GFP yeast inconclusive, AGP1-GFP MLPCN inconclusive
CCN(CC(=O)Nc1cccc(OC)c1)C(=O)c1cnc(Cl)c(Cl)c1	none
Cn1c(=O)n(C)c2cc(S(=O)(=O)Nc3cc(Cl)ccc3O)ccc21	none
CCN(c1ccccc1)S(=O)(=O)c1ccc(C(=O)NC2CCN(Cc3ccccc3)CC2)cc1	none
Cc1ccc(-n2nc(C)c3c(C)c(CCC(=O)O)c(C)nc32)cc1C	none
C=CCN1CC(=O)N2C(C)c3[nH]c4ccccc4c3C[C@H]2C1=O (some centres not stated)	MEP2-GFP yeast 226[may fluoresce violet], CIT2-GFP yeast inconclusive, AGP1-GFP MLPCN inconclusive
CCOC(=O)Cc1c(C)c2c(C)[nH]nc2oc1=O	MEP2-GFP yeast 328[may fluoresce violet], RPL19A TOR yeast 23[may fluoresce violet], CIT2-GFP yeast inconclusive, AGP1-GFP MLPCN inconclusive
CN1c2ccccc2N(C)C1(C)c1ccccc1	MEP2-GFP yeast 186[may fluoresce violet], RPL19A TOR yeast 39[may fluoresce violet], CIT2-GFP yeast inconclusive
CCCN(CCC)C(=O)c1cn(C)c2ccc(S(=O)(=O)N3CCCC3)cc2c1=O	none
Cc1ccc(NC(=O)NNC(=O)C2CC(c3cccs3)=NO2)cc1 (configuration not stated)	CIT2-GFP yeast 150[may fluoresce green]
Brc1cc2c(cc1Br)OCCOCCOCCOCCO2	none (no result: CIT2-GFP yeast)
O=C(O)c1ccc(N/N=C/C(Br)=C/c2ccccc2)cc1	LAP4 TOR yeast 161
c1ccc2c(NCC3CCCO3)nc(N3CCOCC3)nc2c1 (configuration not stated)	MEP2-GFP yeast 237[may fluoresce violet], RPL19A TOR yeast 22[may fluoresce violet], CIT2-GFP yeast inconclusive, AGP1-GFP MLPCN inconclusive
CCCCC(=O)Nc1ccc(C(N)=O)cc1	none
CN1CCN(C(=O)/C(=C/c2ccccc2Cl)NC(=O)c2ccccc2)CC1	MEP2-GFP yeast 475[may fluoresce violet], CIT2-GFP yeast inconclusive
Cc1ccc(CNS(=O)(=O)c2ccc(CN3C(=O)c4cccnc4C3=O)cc2)o1	RPL19A TOR yeast 27[may fluoresce violet], CIT2-GFP yeast inconclusive, AGP1-GFP MLPCN inconclusive
CCCCC1=CC2=CC(=O)C(C)(OC(=O)CC)C(=O)C2=CO1 (configuration not stated)	MEP2-GFP yeast 260.1[may fluoresce violet], RPL19A TOR yeast 35.4[may fluoresce violet], CIT2-GFP yeast inconclusive, AGP1-GFP MLPCN inconclusive
CC1CC1C(=O)OCc1cc(=O)n2cc(Br)ccc2n1 (configuration not stated)	none
CCOC(=O)C1(C)/C(=N/Nc2ccc(Cl)cc2)C(=O)C(=O)N1c1ccccc1 (configuration not stated)	none
Cc1ccc(S(=O)(=O)N(CC(=O)Nc2cccnc2)c2ccccc2C)cc1	MEP2-GFP yeast 188
CCC(C(=O)NC1CCCC1)N(C(=O)c1snc(C(N)=O)c1N)c1ccc(C)cc1C (configuration not stated)	none
C=CCN1C(=O)c2ccccc2NC1c1cc(Br)cs1 (configuration not stated)	MEP2-GFP yeast 279[may fluoresce violet], CIT2-GFP yeast inconclusive
COc1ccc(NC(=O)Nc2c(O)ccc3ccccc23)cc1	MEP2-GFP yeast inconclusive, RPL19A TOR yeast 22[may fluoresce violet], CIT2-GFP yeast inconclusive, AGP1-GFP MLPCN inconclusive, T cell HTS 39
O=C(CNC(=O)c1ccco1)N/N=C/c1cccs1	none
Cc1cccc(CSCc2ccc(C(=O)NC(C)C)o2)c1	MEP2-GFP yeast 258.6
COc1ccc(CCNC2CC(=O)N(CCc3ccccc3)C2=O)cc1 (configuration not stated)	none
